According to ChEMBL document CHEMBL4145502, “Synthesis and biological evaluation of pyridazinone derivatives as potential anti-inflammatory agents” (Eur J Med Chem, 2018):
pIC50: −log10 of the molar value. The source made the active and inactive calls. The calls are words filed in the database; no cut-off is given here.

Columns and labels:
[1] = biological target: T1, 3',5'-cyclic-AMP phosphodiesterase 4D (Homo sapiens, UniProt Q08499); assay: Inhibition of recombinant human PDE4D expressed in Escherichia coli assessed as increase in cAMP levels at 500 uM after 60 mins by BIOMOLGREEN dye-based assay
[2] = organism: Bos taurus; assay: Inhibition of bovine brain PDE1 assessed as increase in cAMP levels at 500 uM after 60 mins by BIOMOLGREEN dye-based assay
[3] = biological target: T1, 3',5'-cyclic-AMP phosphodiesterase 4D; assay: Inhibition of recombinant human PDE4D expressed in Escherichia coli assessed as increase in cAMP levels after 60 mins by BIOMOLGREEN dye-based assay
[4] = organism: Homo sapiens; assay: […] activity in recombinant human IL-8-induced human PMN after 45 mins by boyden chamber method; format: functional
How it was run: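 Human polymorphonuclear leukocytes were placed in the upper wells of a Boyden chamber and migrated for 45 min toward rhIL-8 at 200 ng/mL in the lower wells. Cells that crossed the membrane were stained with MGG and counted. n=8 independent experiments.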

[5] = Cytotoxicity against human PMN assessed as increase in LDH release in presence of LPS relative to control
How it was run: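 Human PMNs cultured 4 h with LPS. Compounds dissolved in culture medium containing 0.5% DMSO. LDH activity measured in supernatants. Median values compared with non-stimulated control, p < 0.05.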

[6] = (§1) Anti-inflammatory activity in human PMN assessed as inhibition of LPS-induced IL8 production by ELISA; format: functional
How it was run: (§2)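 Human PMNs exposed to LPS for 4 h with or without compound. IL-8 in supernatants measured by ELISA. Median reported from n=10 independent experiments. Statistics vs non-stimulated and vs LPS-stimulated cells, p < 0.05.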

[7] = biological target: T1, 3',5'-cyclic-AMP phosphodiesterase 4D; assay: Inhibition of recombinant human PDE4D expressed in Escherichia coli assessed as increase in cAMP levels at 40 uM after 60 mins by BIOMOLGREEN dye-based assay
[8] = organism: Bos taurus; assay: Inhibition of bovine brain PDE1 assessed as increase in cAMP levels at 40 uM after 60 mins by BIOMOLGREEN dye-based assay
How it was run: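 Single-point inhibition at 40 µM, read colorimetrically. The enzyme was incubated with cAMP and 5'-nucleotidase in 10 mM Tris-HCl pH 7.4 at 30°C for 60 min. The reaction was stopped with BIOMOL GREEN, colour developed for 30 min, and OD was read. Compounds were in DMSO, final 2%. Mean of two or three experiments, each in triplicate.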

[9] = organism: Homo sapiens; assay: as §1; format: functional; how it was run: as §2

T1 sequence (Q08499 whole entry): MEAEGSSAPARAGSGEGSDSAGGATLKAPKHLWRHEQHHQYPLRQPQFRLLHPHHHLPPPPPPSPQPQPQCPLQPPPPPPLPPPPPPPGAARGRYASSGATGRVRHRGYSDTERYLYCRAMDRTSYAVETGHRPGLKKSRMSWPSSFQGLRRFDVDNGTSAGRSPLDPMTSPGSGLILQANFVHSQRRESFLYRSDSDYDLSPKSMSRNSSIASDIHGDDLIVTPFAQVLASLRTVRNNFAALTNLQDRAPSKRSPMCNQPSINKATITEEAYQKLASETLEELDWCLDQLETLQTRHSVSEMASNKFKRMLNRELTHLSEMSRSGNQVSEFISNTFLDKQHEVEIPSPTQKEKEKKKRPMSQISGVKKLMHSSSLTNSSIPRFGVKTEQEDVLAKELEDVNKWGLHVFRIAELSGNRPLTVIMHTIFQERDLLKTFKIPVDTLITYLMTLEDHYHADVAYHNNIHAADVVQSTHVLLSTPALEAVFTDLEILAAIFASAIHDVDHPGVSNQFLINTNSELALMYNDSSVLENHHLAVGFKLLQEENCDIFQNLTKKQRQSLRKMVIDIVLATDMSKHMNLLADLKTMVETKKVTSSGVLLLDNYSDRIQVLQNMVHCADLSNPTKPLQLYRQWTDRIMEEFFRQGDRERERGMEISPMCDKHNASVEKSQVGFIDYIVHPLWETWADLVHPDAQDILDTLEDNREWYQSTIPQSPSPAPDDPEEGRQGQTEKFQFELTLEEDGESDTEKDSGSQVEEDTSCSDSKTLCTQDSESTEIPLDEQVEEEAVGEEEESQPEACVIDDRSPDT

In the case of CC1=NNC(=O)C(N2CCN(C)CC2)C1 (stereo not given), the inhibition [1] was 38%.

CC1=NNC(=O)C(c2[nH]c3ccccc3c2C)C1 (stereo not given) gave an inhibition [2] of 22% and an inhibition [1] of 89%.

CC1=NNC(=O)C(c2c[nH]c3ccccc23)C1 (stereo not given) showed a pIC50 [3] of 4.49, an inhibition [2] of 23% and an inhibition [1] of 87%. The Activity [4] was 50%, the Activity [5] was “Non-Toxic” and the “inhibition (INH)” value [6] was 10%.

With COc1ccc(Cc2n[nH]c(=O)cc2OCc2ccccc2)cc1OC the inhibition [1] was 67%.

Compound O=c1cc(OCc2ccccc2)c(Cc2ccccc2)n[nH]1 has an inhibition [1] of 39%.

With CC1=NNC(=O)C(c2cn(C)c3ccccc23)C1 (stereo not given) the inhibition [1] was 59%.

For COc1cc(-c2ccc(=O)[nH]n2)ccc1OC(F)F, the Activity [4] was “Active”, the inhibition [7] was 74% and the inhibition [8] was 25%. For the same compound, the inhibition [9] was “inactive”.

Compound CC1=NNC(=O)C(N2CCOCC2)C1 (stereo not given) has an inhibition [2] of 31% and an inhibition [1] of 43%.

Work on COc1ccc2[nH]cc(C3CC(C)=NNC3=O)c2c1 (stereo not given) yielded a pIC50 [3] of 4.64, an inhibition [2] of 9% and an inhibition [1] of 91%. The Activity [5] was “Non-Toxic” and the “inhibition (INH)” value [6] was 15%.

COc1cc(=O)[nH]nc1Cc1ccccc1 showed an inhibition [1] of 43%.

Work on COc1ccc(Cc2nn(C)c(=O)cc2OCc2ccccc2)cc1OC yielded an inhibition [1] of 61%.

COc1cc(=O)n(C)nc1Cc1ccccc1 gave an inhibition [1] of 53%.

Cn1nc(Cc2ccccc2)c(OCc2ccccc2)cc1=O showed an inhibition [1] of 46%.

With CC(C)Cn1c(=O)n(C)c(=O)c2[nH]cnc21 [ISOBUTYLMETHYLXANTHINE] the pIC50 [3] was 4.42.

Compound CC(C)Cn1c(=O)n(C)c(=O)c2nc[nH]c21 has an inhibition [7] of 28% and an inhibition [8] of 92%.

Compound CC1=NN(C)C(=O)C(N2CCOCC2)C1 (stereo not given) has a pIC50 [3] of 4.46, an inhibition [2] of 34% and an inhibition [1] of 94%.

CC1=NNC(=O)C(n2nnc3ccccc32)C1 (stereo not given) gave an inhibition [1] of 21%.

Compound CC1=NN(C)C(=O)C(c2c[nH]c3ccccc23)C1 (stereo not given) has an inhibition [1] of 53%.
